Source: ChEMBL document CHEMBL1121715, “New antiarrhythmic agents. 4. 1'-(Aminoalkyl)-1,2,3,4-tetrahydronaphthalene-1-spiro-3'-pyrrolidine-2',5'-dione derivatives” (J Med Chem, 1981)
“And” between values parts separate entries of the source, which are not always exact repeats. Identical values can stand only once.

Key:
Canis familiaris [1] = organism: Canis familiaris; assay: (§1) The dose at which toxicity was measured; type: organism-based, Canis lupus familiaris; conditions: dog, in vivo
How it was run: (§2)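 Adult female dogs (6.7–14.5 kg) had two-stage ligation of the left anterior descending coronary artery the day before testing. After control ventricular rate, % ectopic beats and mean arterial pressure were recorded, the drug (HCl salt, isotonic solution) was infused iv without anesthesia at 0.1, 0.5 or 1.0 (mg/kg)/min, mostly 0.5. Infusion continued until the arrhythmia was abolished or cardiovascular/CNS toxicity appeared. Cumulative dose is given in mmol/kg; toxicity included convulsion and P-R prolongation ≥25%.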

Canis familiaris [2] = assay: % ectopic beats was measured in anesthetized dog at 0.026 dose; type: functional, Canis lupus familiaris, Heart; conditions: in the assay text read “unanesthetized” for “anesthetized”
How it was run: (§3)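 Adult female dogs (6.7–14.5 kg) had the left anterior descending coronary artery ligated in two stages the day before testing. Dogs were unanesthetized. Ectopic beats (% of ventricular rate) and mean arterial pressure were read at maximal antiarrhythmic effect against the cumulative dose.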

Canis familiaris [3] = assay: % ectopic beats was measured in anesthetized dog at 0.053 dose; type: functional, Canis lupus familiaris, Heart; conditions: in the assay text read “unanesthetized” for “anesthetized”; how it was run: as §3
Canis familiaris [4] = assay: MABP value was measured in anesthetized dog at 0.026 dose; type: functional, Canis lupus familiaris; conditions: in the assay text read “unanesthetized dog” for “anesthetized dog”; how it was run: as §3
Canis familiaris [5] = assay: MABP value was measured in anesthetized dog at 0.053 dose; type: functional, Canis lupus familiaris; conditions: in the assay text read “unanesthetized dog” for “anesthetized dog”; how it was run: as §2
Canis familiaris [6] = organism: Canis familiaris; assay: as §1; type: organism-based, Canis lupus familiaris; parameters: unit: mmol/kg; conditions: dog, in vivo; how it was run: as §2
Canis familiaris [7] = assay: Ventricular rate was measured in anesthetized dog at 0.053 dose; type: functional, Canis lupus familiaris, Heart; conditions: in the assay text read “unanesthetized dog” for “anesthetized dog”; how it was run: as §2
Canis familiaris [8] = assay: Ventricular rate was measured in anesthetized dog at 0.026 dose; type: functional, Canis lupus familiaris, Heart
Mus musculus [9] = organism: Mus musculus; assay: Percentage toxicity measured as ataxia.; type: organism-based; conditions: in vivo
How it was run: (§4)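 Mice (groups of 10) were dosed sc with drug in 0.9% saline and watched for 20 min for overt toxicity (ataxia, convulsions, loss of righting reflex, death) before chloroform exposure.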

[10] = Percentage toxicity measured as death of mice.; type: organism-based; parameters: concentration or dose not given beside the values; conditions: mouse, in vivo; read-out: Death
Mus musculus [11] = organism: Mus musculus; assay: Percentage toxicity measured as loss of righting reflex.; type: organism-based; conditions: in vivo; how it was run: as §4
Mus musculus [12] = assay: Protection against chloroform induced arrhythmias was measured in mice after sc administration at given dose; type: functional
How it was run: (§5)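 Groups of 10 unanesthetized mice got sc injection of drug in 0.9% saline. After 20 min observation they were placed one by one in chloroform-vapor-saturated air. When breathing stopped, the thorax was opened and the heart inspected by eye; coordinated ventricular contractions counted as protected.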

Mus musculus [13] = assay: Protection against chloroform induced arrhythmias in mice after subcutaneous administration at 100 mg/kg dose.; type: functional; how it was run: as §5
Mus musculus [14] = organism: Mus musculus; assay: Percentage toxicity measured as convulsions.; type: organism-based; conditions: in vivo; how it was run: as §4
[15] = Total body clearance was measured at given dose.; type: ADME, organism-based; conditions: in vivo
How it was run: (§6)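 Blood levels came from the iv-infused dogs, measured by GC-FID after methylene chloride extraction and heptafluorobutyryl derivatization with an internal standard. Total body clearance was total dose divided by the blood-level AUC (zero to infinity); volume of distribution was clearance divided by the elimination rate constant.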

[16] = Volume of distribution was measured at given dose of 34 umol/kg; type: ADME, organism-based; conditions: in vivo
How it was run: (§7)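 In dogs given iv infusions, blood samples were alkaline-extracted (pH 10.3) into methylene chloride and derivatized with heptafluorobutyrylimidazole. Concentrations were measured by GC-FID against an internal standard using standard curves. Clearance was total dose ÷ blood-level AUC (zero to infinity), and volume of distribution was clearance ÷ elimination rate constant.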

[17] = Volume of distribution was measured at given dose of 43 umol/kg; type: ADME, organism-based; conditions: in vivo; how it was run: as §7
[18] = Volume of distribution was measured at given dose of 81 umol/kg; type: ADME, organism-based; conditions: in vivo; how it was run: as §7
Canis familiaris [19] = organism: Canis familiaris; assay: (§8) The dose at which toxicity was measured.; type: organism-based, Canis lupus familiaris; conditions: dog, in vivo; how it was run: as §2
Canis familiaris [20] = organism: Canis familiaris; assay: (§9) Toxicity of blood level was measured; type: organism-based, Canis lupus familiaris; conditions: dog, in vivo
How it was run: (§10)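 In coronary-ligated conscious dogs under iv infusion, blood was sampled at toxicity. Drug was extracted with methylene chloride at pH 10.3 (ammonium citrate/ammonia) with another analogue as internal standard, then derivatized with heptafluorobutyrylimidazole. Assay was GC-FID on 3% JXR, quantified from drug/internal standard peak-height ratio against standard curves; results in μmol/mL.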

Canis familiaris [21] = organism: Canis familiaris; assay: as §8; type: organism-based, Canis lupus familiaris; conditions: dog, in vivo; how it was run: as §2; remark: listed apart in the source
Canis familiaris [22] = assay: Blood level was measured in anesthetized 0.047 at given dose.; type: functional, Canis lupus familiaris; conditions: in the assay text read “unanesthetized” for “anesthetized”
How it was run: (§11)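 Blood was sampled from unanesthetized dogs with coronary-ligation arrhythmias during iv drug infusion. Each 1 mL sample was mixed with internal standard and pH 10.3 ammonium citrate/ammonia buffer and extracted into methylene chloride. The extract was dried at 50 °C and derivatized with heptafluorobutyrylimidazole. Analysis was by GC with flame-ionization detection (3% JXR column, 220 °C). Concentration came from the drug/internal standard peak-height ratio against standard curves.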

Canis familiaris [23] = assay: Blood level was measured in anesthetized dog at 0.016d ose.; type: functional, Canis lupus familiaris; conditions: in the assay text read “unanesthetized” for “anesthetized”; how it was run: as §11
Canis familiaris [24] = organism: Canis familiaris; assay: as §9; type: organism-based, Canis lupus familiaris; conditions: dog, in vivo; how it was run: as §10; remark: listed apart in the source
Canis familiaris [25] = assay: % ectopic beats was measured in anesthetized dog at 0.016 dose.; type: functional, Canis lupus familiaris, Heart; conditions: in the assay text read “unanesthetized” for “anesthetized”; how it was run: as §3
Canis familiaris [26] = assay: % ectopic beats was measured in anesthetized dog at 0.047 dose.; type: functional, Canis lupus familiaris, Heart; conditions: in the assay text read “unanesthetized” for “anesthetized”; how it was run: as §3
Canis familiaris [27] = organism: Canis familiaris; assay: (§12) Maximum dose of the Compound; type: ADME, organism-based, Canis lupus familiaris; conditions: dog, in vivo; how it was run: as §2
Canis familiaris [28] = organism: Canis familiaris; assay: as §12; type: functional, Canis lupus familiaris; how it was run: as §2
Canis familiaris [29] = assay: MABP value was measured in anesthetized dog at 0.016 dose.; type: functional, Canis lupus familiaris; conditions: in the assay text read “unanesthetized dog” for “anesthetized dog”; how it was run: as §3
Canis familiaris [30] = assay: MABP value was measured in anesthetized dog at 0.047 dose.; type: functional, Canis lupus familiaris; conditions: in the assay text read “unanesthetized dog” for “anesthetized dog”; how it was run: as §2
Canis familiaris [31] = assay: Ventricular rate was measured in anesthetized dog at 0.016 dose; type: functional, Canis lupus familiaris, Heart; conditions: in the assay text read “unanesthetized dog” for “anesthetized dog”; how it was run: as §2
Canis familiaris [32] = assay: Ventricular rate was measured in anesthetized dog at 0.047 dose; type: functional, Canis lupus familiaris, Heart; conditions: in the assay text read “unanesthetized dog” for “anesthetized dog”; how it was run: as §2
Mus musculus [33] = assay: Protection against chloroform induced arrhythmias was measured in mice after sc administration at given dose.; type: functional; conditions: Mus musculus, sc; read-out: ED50; how it was run: as §5
[34] = Maximal concentration in dogs after intravenous administration; conditions: dog, in vivo
Canis familiaris [35] = assay: as above; conditions: dog, in vivo
[36] = Maximal concentration in dogs after 34 umol/kg intravenous dose; conditions: dog, in vivo
[37] = Total body clearance was measured at given dose; type: ADME; how it was run: as §6
[38] = Volume of distribution was measured at given dose of 25 umol/kg; type: ADME, organism-based; conditions: in vivo; how it was run: as §7
[39] = Volume of distribution was measured at given dose of 29 umol/kg; type: ADME, organism-based; conditions: in vivo; how it was run: as §7
Canis familiaris [40] = assay: MABP value was measured in anesthetized dog at given dose; type: functional, Canis lupus familiaris
Canis familiaris [41] = organism: Canis familiaris; assay: (§13) Total dose of the compound; type: functional, Canis lupus familiaris; how it was run: as §2
Canis familiaris [42] = organism: Canis familiaris; assay: Blood level was measured in […] at 0.004 dose; type: functional, Canis lupus familiaris
Canis familiaris [43] = assay: Blood level was measured in anesthetized dog at 0.014 dose; type: functional, Canis lupus familiaris
Canis familiaris [44] = assay: % ectopic beats was measured in anesthetized dog at 0.014 dose; type: functional, Canis lupus familiaris, Heart; conditions: in the assay text read “unanesthetized” for “anesthetized”; how it was run: as §3
Canis familiaris [45] = assay: % ectopic beats was measured in anesthetized dog at 0.028 dose; type: functional, Canis lupus familiaris, Heart; conditions: in the assay text read “unanesthetized” for “anesthetized”; how it was run: as §3
Canis familiaris [46] = organism: Canis familiaris; assay: as §13; type: functional, Canis lupus familiaris; how it was run: as §2; remark: listed apart in the source
Canis familiaris [47] = assay: Ventricular rate was measured in anesthetized dog at 0.004 dose; type: functional, Canis lupus familiaris, Heart; conditions: in the assay text read “unanesthetized dog” for “anesthetized dog”; how it was run: as §2
Canis familiaris [48] = assay: Ventricular rate was measured in anesthetized dog at 0.014 dose; type: functional, Canis lupus familiaris, Heart; conditions: in the assay text read “unanesthetized dog” for “anesthetized dog”; how it was run: as §2
Canis familiaris [49] = organism: Canis familiaris; assay: Ventricular rate was measured in […] at 0.028 dose; type: functional, Canis lupus familiaris, Heart; how it was run: as §2
[50] = Maximal concentration in dogs after 29 umol/kg intravenous dose; conditions: dog, in vivo
Canis familiaris [51] = assay: % ectopic beats was measured in unanesthetized dog at 0.004 dose

## CCN(CC)CCN1C(=O)CC2(CCCc3ccc(O)cc32)C1=O (stereo not given)
Canis familiaris [1]
  Cumulative dose: 0.042
Canis familiaris [2]
  Etopic beats: 3%
Canis familiaris [3]
  Etopic beats: 7%
Canis familiaris [4]
  MABP: 130 mmHg
Canis familiaris [5]
  MABP: 135 mmHg
Canis familiaris [6]
  Cumulative dose: 0.026 mM/kg
Canis familiaris [7]
  Ventricular rate: 102 beats min-1
Canis familiaris [8]
  Ventricular rate: 132 beats min-1
Mus musculus [9]
  Ataxia: 0%
[10]
  mortality: 0%
Mus musculus [11]
  Loss of righting reflex: 0%
Mus musculus [12]
  ED50: 150 µmol/kg
Mus musculus [13]
  Protection: 90%
Mus musculus [14]
  Convulsion: 0%

## CCN(CC)CCCCN1C(=O)CC2(CCCc3ccc(OC)cc32)C1=O (stereo not given)
[15]
  ClB: 8.22 mL/min/kg and 12.8 mL/min/kg
[15]; ClB
  clearance: 10.4 mL/min/kg
[16]
  Vd: 2.64 L/kg
[17]
  Vd: 2.47 L/kg
[18]
  Vd: 3.41 L/kg
Canis familiaris [19]
  Cumulative dose: 0.02
Canis familiaris [20]
  Blood level: 18 µM
Canis familiaris [21]
  Cumulative dose: 0.081
Canis familiaris [22]
  Blood level: 0.02 uM ml-1
Canis familiaris [23]
  Blood level: 0.011 uM ml-1
Canis familiaris [24]
  Blood level: 0.029 uM ml-1
Canis familiaris [25]
  Etopic beats: 1%
Canis familiaris [26]
  Etopic beats: 0%
Canis familiaris [27]
  Dose: 34 µM/kg
Canis familiaris [28]
  Dose: 81 µM/kg and 43 µM/kg
Canis familiaris [29]
  MABP: 95 mmHg
Canis familiaris [30]
  MABP: 100 mmHg
Canis familiaris [31]
  Ventricular rate: 147 beats min-1
Canis familiaris [32]
  Ventricular rate: 165 beats min-1
Mus musculus [9]
  Ataxia: 0%
[10]
  mortality: 0%
Mus musculus [11]
  Loss of righting reflex: 0%
Mus musculus [33]
  ED50: 130 µmol/kg
Mus musculus [13]
  Protection: 80%
Mus musculus [14]
  Convulsion: 0%
[34]
  Cmax: 29 µM
Canis familiaris [35]
  Cmax: 20 µM
[36]
  Cmax: 12 µM

## CCN(CC)CCCN1C(=O)CC2(CCCc3ccc(O)cc32)C1=O (stereo not given)
[37]
  ClB: 6.06 mL/min/kg
[37]; ClB
  clearance: 3.81 mL/min/kg
[38]
  Vd: 1.58 L/kg
[39]
  Vd: 1.6 L/kg
Canis familiaris [40]
  MABP: 85 mmHg and 125 mmHg
Canis familiaris [41]
  Dose: 29 µM/kg
Canis familiaris [42]
  Blood level: 0.019 uM ml-1
Canis familiaris [43]
  Blood level: 0.01 uM ml-1
Canis familiaris [44]
  Etopic beats: 0%
Canis familiaris [45]
  Etopic beats: 6%
Canis familiaris [46]
  Dose: 25 µM/kg
Canis familiaris [47]
  Ventricular rate: 168 beats min-1
Canis familiaris [48]
  Ventricular rate: 150 beats min-1
Canis familiaris [49]
  Ventricular rate: 153 beats min-1
Mus musculus [9]
  Ataxia: 0%
[10]
  mortality: 0%
Mus musculus [11]
  Loss of righting reflex: 0%
Mus musculus [12]
  ED50: 90 µmol/kg
Mus musculus [13]
  Protection: 80%
Mus musculus [14]
  Convulsion: 0%
[34]
  Cmax: 31 µM
[50]
  Cmax: 15 µM
Canis familiaris [51]
  Ectopic beats: 3%
